Assay results published in ChEMBL document CHEMBL4627297, “Comparative reactivity analysis of small-molecule thiol surrogates” (Bioorg Med Chem, 2020).

What was measured:
[1] = Drug reactivity against N-benzoyl-cysteine in pH 7.4 PBS buffer assessed as half life at 250 uM measured up to 72 hrs by HPLC-MS analysis; type: ADME; conditions: PBS buffer with N-benzoyl-cysteine (thiol reactivity)
Procedure, shortened: (§1)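 Fragment (500 µM in PBS pH 7.4 with 10% acetonitrile and 200 µM indoprofen internal standard) was mixed 1:1 with 10 mM thiol surrogate in PBS. Final concentrations were 250 µM fragment, 5 mM thiol, 100 µM indoprofen and 5% acetonitrile, giving pseudo-first-order conditions. HPLC sampling at 0, 1, 2, 4, 8, 12, 24, 48 and 72 h.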

[2] = Drug reactivity against cysteine in pH 7.4 PBS buffer assessed as half life at 250 uM measured up to 72 hrs by HPLC-MS/MS analysis; type: ADME; conditions: PBS buffer with cysteine (thiol reactivity); procedure, shortened: as §1
[3] = Drug reactivity against N-benzoyl-glutathione in pH 7.4 PBS buffer assessed as half life at 250 uM measured up to 72 hrs by HPLC-MS/MS analysis; type: ADME; conditions: PBS buffer with N-benzoyl-glutathione (thiol reactivity); procedure, shortened: as §1
[4] = Drug reactivity against N-bezoyl-cysteamine in pH 7.4 PBS buffer assessed as half life at 250 uM measured up to 72 hrs by HPLC analysis; type: ADME; conditions: PBS buffer with N-benzoyl-cysteamine (thiol reactivity); procedure, shortened: as §1
[5] = Drug reactivity against glutathione in pH 7.4 PBS buffer assessed as half life at 250 uM measured up to 72 hrs by HPLC analysis; type: ADME; conditions: PBS buffer with glutathione (thiol reactivity); procedure, shortened: as §1
[6] = Solubility of the compound in pH 7.4 PBS buffer; type: physicochemical
Procedure, shortened: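 Solubility was judged by eye as the absence of precipitation during the thiol reactivity incubations. Conditions were 250 µM fragment in PBS pH 7.4 with 5% acetonitrile, over up to 72 h.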

[7] = Drug reactivity against cysteamine in pH 7.4 PBS buffer assessed as half life at 250 uM measured up to 72 hrs by HPLC-MS/MS analysis; type: ADME; conditions: PBS buffer with cysteamine (thiol reactivity); procedure, shortened: as §1
[8] = Drug reactivity against N-acetyl-cysteine in pH 7.4 PBS buffer assessed as half life at 250 uM measured up to 72 hrs by HPLC-MS analysis; type: ADME; conditions: PBS buffer with N-acetyl-cysteine (thiol reactivity); procedure, shortened: as §1

SMILES | half-life at 250 µM [1] | half-life at 250 µM [2] | half-life at 250 µM [3] | half-life at 250 µM [4] | half-life at 250 µM [5] | solubility [6] | half-life at 250 µM [7] | half-life at 250 µM [8]
FC(F)(F)c1cc(N=C=S)cc(C(F)(F)F)c1 | 1.02 min | < 1.02 min | < 0.017 h | < 1.02 min | < 1.02 min | Soluble | < 1.02 min | < 0.017 h
C=CC(=O)Oc1cc(C(F)(F)F)cc(C(F)(F)F)c1 | < 1.02 min | < 1.02 min | < 0.017 h | < 1.02 min | < 1.02 min | Soluble | < 1.02 min | < 0.017 h
FC(F)(F)c1cc(S)cc(C(F)(F)F)c1 | > 3000 min | > 3000 min | 11.2 h | > 3000 min | 1890 min | Soluble | > 3000 min | 33 h

More lines, now with the values ahead:

half-life at 250 µM [1] | half-life at 250 µM [2] | half-life at 250 µM [3] | half-life at 250 µM [4] | half-life at 250 µM [5] | solubility [6] | half-life at 250 µM [7] | half-life at 250 µM [8] | SMILES
< 1.02 min | < 1.02 min | < 0.017 h | < 1.02 min | < 1.02 min | Soluble | < 1.02 min | < 0.017 h | O=C(CBr)c1cc(C(F)(F)F)cc(C(F)(F)F)c1
> 3000 min | > 3000 min | > 50 h | > 3000 min |  | Soluble | > 3000 min | > 50 h | Fc1cc(C(F)(F)F)cc(C(F)(F)F)c1
